ChEMBL document CHEMBL4715858, “10-N-heterocylic aryl-isoxazole-amides (AIMs) have robust anti-tumor activity against breast and brain cancer cell lines and useful fluorescence properties” (Bioorg Med Chem, 2020)
Activity calls are given as the source filed them. No cut-off for these calls is given here.

What was measured:
[1] = test system: Quadruplex DNA; assay: Stabilization of c-myc Pu22 G4 quadruplex oligonucleotide (unknown origin) assessed as anisotropic shift at 2 equivalents of compound by NMR spectroscopy; format: nucleic-acid assay
Procedure, shortened: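 1H NMR titration of the c-myc Pu22 oligomer, following the G-tetrad imino hydrogen-bonding region (10.95–11.6 ppm) for anisotropic shifts.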

[2] = test system: MDA-MB-468; assay: Anticancer activity against human MDA-MB-468 cells assessed as cell growth inhibition measured after 3 to 5 days by MTT assay; format: functional, cell-based
[3] = test system: C6; assay: Anticancer activity against rat C6 cells assessed as cell growth inhibition measured after 3 to 5 days by MTT assay; format: functional, cell-based
[4] = test system: SNB-19; assay: Anticancer activity against human SNB-19 cells assessed as cell growth inhibition measured after 3 to 5 days by MTT assay; format: functional, cell-based
Procedure, shortened: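 MTT colorimetric growth-inhibition assay in SNB-19 glioblastoma cells. IC50 obtained by fitting a logistic model to the dose-response data, as the concentration giving 50% growth inhibition relative to the DMSO control.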

[5] = test system: Quadruplex DNA; assay: Stabilization of c-myc Pu22 G4 quadruplex oligonucleotide (unknown origin) at 2 equivalents of compound by circular dichroism spectral analysis; format: nucleic-acid assay
Procedure, shortened: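 Pu22 at 5 µM strand in 1 mM potassium phosphate pH 6, alone or with 2 equivalents compound, annealed at 90 °C for 10 min and then cooled to 4 °C overnight. CD spectra recorded 200–400 nm at 5 °C, 1 nm bandwidth, 0.2 nm step, 0.5 s per point.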

[6] = test system: Quadruplex DNA; assay: Stabilization of c-myc Pu22 G4 quadruplex oligonucleotide (unknown origin) assessed as melting temperature at 2 equivalents of compound by thermal melting curve based analysis (reference value: 58.4 degC); format: nucleic-acid assay
Procedure, shortened: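 Annealed at 90 °C for 10 min, then cooled gradually to 4 °C overnight. CD melting monitored at 265 nm from 20–90 °C at 1 °C/min in 0.5 °C steps. Tm from a six-parameter logistic fit.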

[7] = Drug uptake in cytoplasm of human SNB-19 cells at 500 nM incubated for 10 mins followed by compound washout twice by HCS NuclearMask staining based confocal laser scanning microscopy; format: ADME, subcellular; conditions: snb-19, 10 min, 0.5 µM
Procedure, shortened: (§1)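 Cells plated at 20,000 cells/well and left to adhere overnight. Treatment medium was made from 5 mM DMSO stocks diluted in growth medium and applied for 10 min at growth conditions. Cells were then washed twice with PBS and fixed in 4% PFA for 10 min on ice. Imaged immediately by confocal microscopy, 60x oil objective, excitation 405 nm, emission 422 nm, with HCS NuclearMask counterstain.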

[8] = Drug uptake in nucleus of human SNB-19 cells at 500 nM incubated for 10 mins followed by compound washout twice by HCS NuclearMask staining based confocal laser scanning microscopy; format: ADME, subcellular; conditions: snb-19, 10 min, 0.5 µM; procedure, shortened: as §1
[9] = test system: SNB-19; assay: Induction of apoptosis in human SNB-19 cells assessed as organized cell death at 500 nM incubated for 10 mins followed by compound washout twice by HCS NuclearMask staining based confocal laser scanning microscopy; format: functional; procedure, shortened: as §1
[10] = test system: SNB-19; assay: Induction of apoptosis in human SNB-19 cells assessed as membrane blebbing at 500 nM incubated for 10 mins followed by compound washout twice by HCS NuclearMask staining based confocal laser scanning microscopy; format: functional, cell-based; procedure, shortened: as §1
[11] = Drug uptake in human SNB-19 cells assessed as punctate localization at 500 nM incubated for 10 mins followed by compound washout twice by HCS NuclearMask staining based confocal laser scanning microscopy; format: ADME, cell-based; conditions: snb-19, 10 min, 0.5 µM; procedure, shortened: as §1

| SMILES | Activity [1] | IC50 [2] [µM] | IC50 [3] [µM] | IC50 [4] [µM] | further results |
| --- | --- | --- | --- | --- | --- |
| CCOC(=O)c1c(-c2c3ccccc3c(-c3ccccc3)c3ccccc23)noc1C | Active |  |  |  |  |
| Cc1onc(-c2c3ccccc3c(-c3cccnc3)c3ccccc23)c1C(=O)Nc1cc(C(=O)N(CCCN(C)C)CCCN(C)C)n(C)c1 |  | 1.29 | > 25 | 7.76 |  |
| Cc1onc(-c2c3ccccc3c(-c3ccccc3)c3ccccc23)c1C(=O)Nc1cc(C(=O)N(CCCN(C)C)CCCN(C)C)n(C)c1 | Active |  |  |  |  |
| Cc1onc(-c2c3ccccc3c(-c3cccc4cccnc34)c3ccccc23)c1C(=O)Nc1cc(C(=O)N(CCCN(C)C)CCCN(C)C)n(C)c1 | Active | 1.17 | 6.71 | 2.03 | Activity [5]: Active; Tm [6]: 61.7 °C; Drug uptake [7]: Active; Drug uptake [8]: Not Active; Activity [9]: Active; Activity [10]: Active; Drug uptake [11]: Active |
| Cc1onc(-c2c3ccccc3c(-c3ccccn3)c3ccccc23)c1C(=O)Nc1cc(C(=O)N(CCCN(C)C)CCCN(C)C)n(C)c1 |  | 6.34 | > 25 | > 25 |  |
| Cc1onc(-c2c3ccccc3c(-c3ccncc3)c3ccccc23)c1C(=O)Nc1cc(C(=O)N(CCCN(C)C)CCCN(C)C)n(C)c1 |  | 3.1 | 16.9 | 7.08 |  |
